# The list is not random: actives were taken first. Their share in the collection is about 2.7%.
# OX1R antag-1: blocks the human orexin 1 receptor; inhibition, % at 5 µM; O43613; AID 434989; hit rate 0.43% among 330,000; CHO/OX1R cells, Fluo-8 calcium fluorescence, orexin A;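 active means inhibition above its plate's threshold, mean inhibition of all tested compounds on the plate plus 3 SD, cut at about 37% in these data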;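 further: 0% = orexin A challenge wells and 100% = SB-334867-A antagonist wells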
# CHO parental Ca: counter-screen: ATP calcium response change in parental CHO cells; parental CHO-K1, ATP-induced calcium, Fluo-8 fluorescence; inhibition, % at 5.6 µM; hit rate 0.63% among 330,000; AID 463079;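 active means inhibition above that plate's mean sample inhibition plus 3 SD, cut at about 26% in these data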;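 further: 0% = ATP-challenged DMSO wells and 100% = DMSO wells without ATP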
#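 Material: parental CHO cells / Compound: single nominal dose of 5.6 µM per compound / Signal: Fluo-8 fluorescence / Replicates: singlicate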
# OXTR ag: human OXTR agonism | CHO-OTR cells, Fluo-8 calcium fluorescence; normalized: DMSO 0%, oxytocin 100% | activation, % at 3 µM | hit rate 0.32% among 320,000 | AID 2435;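 active means activation above the mean of all tested compounds plus 3 SD, cutoff set per screening run, cut at about 20% in these data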;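 further: peak over basal fluorescence ratio from a 100 s FLIPR kinetic read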
# Target sequence (P30559 whole entry, looked up): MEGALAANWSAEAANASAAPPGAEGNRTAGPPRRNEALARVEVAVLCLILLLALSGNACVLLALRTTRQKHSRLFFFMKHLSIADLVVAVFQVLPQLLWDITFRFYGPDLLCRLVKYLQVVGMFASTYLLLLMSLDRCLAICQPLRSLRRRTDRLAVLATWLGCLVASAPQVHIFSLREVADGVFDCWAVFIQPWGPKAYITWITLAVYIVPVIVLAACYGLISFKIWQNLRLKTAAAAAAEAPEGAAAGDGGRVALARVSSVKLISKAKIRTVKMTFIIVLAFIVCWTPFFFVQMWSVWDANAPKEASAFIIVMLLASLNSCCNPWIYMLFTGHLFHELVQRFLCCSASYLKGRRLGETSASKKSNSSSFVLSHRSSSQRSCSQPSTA
# OXTR potentiator: potentiates the human oxytocin receptor response | activation, % at 3 µM | P30559 | CHO-OTR cells, Fluo-8 calcium fluorescence, potentiator mode; 0% = oxytocin EC15, 100% = EC100 | hit rate 0.061% among 320,000;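 active means activation above that plate's cutoff, the mean activation of tested compounds plus 3 SD, cut at about 6.6% in these data, passing the limit was not always enough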;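 further: 100% uses oxytocin at 75 nM as the full agonist control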
#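 Dosing: Single dose, 3.0 µM nominal final compound concentration | Material: Human OTR in CHO cells | Technique: Kinetic Fluo-8 calcium fluorescence | Benchmarks: EC15 oxytocin alone as 0%, 75 nM oxytocin as 100% | Probe or stimulus: Oxytocin at about EC15, sub-maximal agonist stimulus | Incubation: Compound 6 min at room temperature before oxytocin, 100 s read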
# OX1R antag-2: antagonists of human orexin 1 receptor (OX1R); O43613; OX1R-expressing cells, FRET antagonist read-out; inhibition, % at 6.6 µM; hit rate 1.8% among 330,000; AID 485270; in the data active means inhibition mostly above about 38%, no sharp cut-off; inactive means mostly below about 40%;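 further: 0% = agonist challenge alone and 100% = reference antagonist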
# V1aR counter: V1a receptor agonism, counter-screen for OXTR agonists; CHO-V1R cells, Fluo-8 calcium fluorescence, agonist mode; 0% DMSO, 100% 3 nM vasopressin; activation, % at 3 µM; hit rate 0.25% among 320,000; P37288;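 active means activation above the mean activation of all tested compounds plus 3 SD, per screening run, cut at about 20% in these data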;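 further: signal is peak over basal fluorescence ratio across a 100 second FLIPR read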
# V1aR agonist cf: human V1a receptor agonism, confirmation; hit rate 20% among 180; CHO-V1R cells, Fluo-8 calcium fluorescence, agonist; shares compounds with V1aR counter; activation, % at 3 µM; AID 434964;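 active means average activation exceeds primary screen hit cutoff, cut at about 21% in these data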;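 further: peak over basal fluorescence ratio during a 100 s FLIPR read; 0% = DMSO only wells and 100% = 3 nM vasopressin wells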
# OXTR counter: counter-screen for V1a receptor agonists: oxytocin receptor agonists | shares compounds with V1aR counter | CHO-OTR cells, Fluo-8 calcium fluorescence, agonist | activation, % at 3 µM | hit rate 10% among 180 | AID 434969;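 active means mean activation over three repeats above the cutoff from the earlier oxytocin receptor agonist screen, cut at about 20% in these data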;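 further: peak over minimum fluorescence ratio within a 100 second FLIPR read; 0% = DMSO only wells and 100% = oxytocin high control wells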
# * = called active by the depositor; nt = no result given.
SMILES,OX1R antag-1,CHO parental Ca,OXTR ag,OXTR potentiator,OX1R antag-2,V1aR counter,V1aR agonist cf,OXTR counter
CC1(C)CC(N=Cc2c(O)n(Cc3ccc4c(c3)OCO4)c(=O)c3ccccc23)CC(C)(C)N1,-9.1,-8.4,4.8,-20.2,14.2,2.1,nt,nt
CCCCCCCCCCCCOC(=O)C[N+](C)(C)C,-17.0,-3.5,4.0,-6.6,5.3,25.8*,-0.4,-0.8
Cc1nc2nc(C)c(CCC(=O)NC(C)c3ccc4c(c3)OCCO4)c(C)n2n1 (configuration not stated),-5.8,8.6,0.1,0.5,11.8,-0.1,nt,nt
Cc1ccccc1Nc1nc(N)nc(COC(=O)c2ccco2)n1,-3.8,-10.9,0.1,-2.3,6.3,1.4,nt,nt
Cc1ccc(CNC(=O)c2cccc3c2C(=O)c2ccc(N4CCCCC4)cc2S3(=O)=O)cc1,27.5,10.4,13.6,-5.0,2.7,22.3*,19.4,10.2
N#CCCN(CCC#N)C(=O)C1c2ccccc2Oc2ccccc21,-0.3,11.1,12.2,-5.5,1.9,26.2*,0.9,0.7
COc1ccc(C(=O)COC(=O)c2cc(S(=O)(=O)N3CCCCC3)ccc2N2CCOCC2)c(OC)c1,-19.2,-14.0,-1.1,-10.5,19.9,-0.1,nt,nt
CCN(CC(=O)NCCc1ccc(S(N)(=O)=O)cc1)Cc1ccccc1,-14.9,-15.8,-0.1,-5.0,11.9,2.2,nt,nt
CCOc1cc(/C=C2\CCCc3c2nc2ccccc2c3C(=O)O)ccc1OC,31.8,29.3,7.4,1.3,133.2*,59.6*,-0.3,-0.2
COc1cccc(-c2c(C(=O)N/N=C/c3ccsc3)nnn2-c2nonc2N)c1,-28.5,-9.3,8.1,-7.6,26.2,25.1*,17.2,4.9
CC1(CCc2ccc3c(c2)OCO3)NCCc2c1[nH]c1ccccc21 (configuration not stated),-4.0,12.9,15.8,-16.0,6.2,30.4*,10.1,22.1*
O=C(Nc1nnc(-c2ccc3c(c2)CCCC3)o1)c1ccccc1,7.7,12.1,1.8,-7.5,20.9,34.5*,12.1,3.9
O=C(Nc1ccc(Cl)cc1)Nc1ccc(N2CCOCC2)cc1,-2.7,8.9,2.0,-14.1,12.2,3.0,nt,nt
CC(C)CN(C(=O)COC(=O)c1ccc([N+](=O)[O-])s1)c1c(N)n(Cc2ccccc2)c(=O)[nH]c1=O,-11.2,-5.1,0.1,-4.6,28.3,11.7,nt,nt
Cc1ccc(NS(=O)(=O)c2ccc(C(=O)N3CCCCCC3)cc2)cc1,19.8,-0.9,13.8,-12.5,2.0,20.8*,13.2,17.1
CC(C)Cn1c(-c2ccc(Br)cc2)c[nH]c1=S,-14.0,-23.3,8.5,-23.6,17.8,34.8*,-0.5,-0.9
N#Cc1ccc(NC(=O)Cn2cnc(S(=O)(=O)N3CCCCC3)c2)cc1,15.3,-0.9,0.6,-5.9,4.7,0.0,nt,nt
Cc1ccc(NC(=O)Nc2c(C)n(C)n(-c3ccccc3)c2=O)cc1,-12.0,-12.7,0.8,-5.5,-3.6,21.2*,-0.3,0.1
O=C1Nc2ccccc2Nc2ccc([N+](=O)[O-])cc21,-19.9,9.8,-1.3,-3.1,11.1,1.4,nt,nt
CC(c1ccco1)N(C(=O)c1cc(Cl)cc(Cl)c1)c1ccccn1 (configuration not stated),-29.3,-16.8,-2.3,-1.1,21.9,-0.5,nt,nt
O=[N+]([O-])c1ccccc1N/N=C/c1c[nH]c2ccccc12,2.9,-6.7,-1.0,-14.2,49.6,-0.3,nt,nt
Nc1nonc1-n1nnc(C(=O)N/N=C/c2cccnc2)c1CSc1ccc(Cl)cc1,19.9,-0.4,15.0,-7.7,47.5*,20.9*,3.1,4.8
CCC1CCCCN1CCCNC(=O)c1ccc(N2CCOCC2)c(NS(=O)(=O)c2ccc(OC)cc2)c1 (configuration not stated),-35.5,-13.8,1.0,-5.6,2.5,21.1*,0.3,0.3
O=C(COc1ccccc1[N+](=O)[O-])N/N=C/c1ccc(O)c([N+](=O)[O-])c1,16.8,23.7,2.8,-14.4,36.4,67.2*,0.2,-0.7
O=C(Nc1ccc(-c2ccccc2)cc1)c1ccc2c(c1)S(=O)(=O)c1ccccc1C2=O,-12.4,-3.0,-0.1,-10.7,14.4,0.1,nt,nt
SMILES,OX1R antag-1,CHO parental Ca,OXTR ag,OXTR potentiator,OX1R antag-2,V1aR counter,V1aR agonist cf,OXTR counter
CC[N+]1=C(C)C(C)(C)c2cc(C)ccc21,70.0*,63.9*,13.7,-4.1,43.3,22.8*,4.9,3.4
Oc1ccc(Cl)cc1C=Nc1ccc2c3c(cccc13)CC2,62.2*,59.4*,12.8,-7.3,13.1,50.9*,-0.3,-1.1
O=C(CC1C(=O)NCCN1Cc1cccc(F)c1)NCCCCCN1CCOCC1 (configuration not stated),-4.9,-7.9,0.7,-2.8,15.5,0.2,nt,nt
Oc1ccc(Br)cc1C=Nc1ccc2c3c(cccc13)CC2,56.5*,41.5*,11.7,-7.7,5.7,23.9*,-0.3,-0.6
CCC[C@@H]1C[C@@H](C(=O)N[C@@H](C2O[C@H](SC)[C@H](O)[C@@H](O)[C@H]2O)[C@H](C)Cl)N(C)C1 (some centres not stated),-9.9,-10.1,0.8,-1.5,9.4,42.7*,4.2,0.6
NNC(=S)Nc1c(Br)cc(F)cc1Br,-12.4,-1.4,-1.4,-0.8,5.0,0.5,nt,nt
CCOC(=O)Cn1c(=NC(=O)CSC(C)=O)sc2cc(OC)ccc21,-1.1,-9.7,-1.3,-9.5,2.8,-0.1,nt,nt
O=C(CSc1nnc(Cn2nnc3ccccc32)o1)Nc1cccc(Cl)c1,-19.5,-11.5,7.9,-10.8,14.6,5.9,nt,nt
Cc1ccc2sc(N(CCCN(C)C)C(=O)CCS(=O)(=O)c3ccccc3)nc2c1C,-9.7,-6.6,15.0,-11.5,1.6,24.3*,2.1,7.0
CCc1c(C(=O)NC(C)C2CCCO2)csc1C (configuration not stated),-8.3,-2.9,0.6,-4.7,11.9,1.1,nt,nt
Cc1cc(F)ccc1S(=O)(=O)N1CCCCC1CCNC(=O)C(=O)NCc1ccccn1 (configuration not stated),-16.3,-34.0,-2.6,-2.4,19.7,-1.2,nt,nt

# High-throughput results deposited in PubChem by The Scripps Research Institute Molecular Screening Center.
